ChEMBL document CHEMBL3108700, “Designing anti-inflammatory drugs from parasitic worms: a synthetic small molecule analogue of the Acanthocheilonema viteae product ES-62 prevents development of collagen-induced arthritis” (J Med Chem, 2013)
The source made the active and inactive calls. Unless noted, no cut-off for these calls is given here.

Columns and labels:
[1] = biological target: T1, Toll-like receptor 4 (Mus musculus) (UniProt Q9QUK6); assay: Inhibition of TLR4 in BALB/c mouse BMDM assessed as reduction of LPS-stimulated IL-6 production at 5 ug/ml preincubated for 18 hrs followed by LPS challenge measured after 24 hrs by ELISA
T1 sequence (whole entry): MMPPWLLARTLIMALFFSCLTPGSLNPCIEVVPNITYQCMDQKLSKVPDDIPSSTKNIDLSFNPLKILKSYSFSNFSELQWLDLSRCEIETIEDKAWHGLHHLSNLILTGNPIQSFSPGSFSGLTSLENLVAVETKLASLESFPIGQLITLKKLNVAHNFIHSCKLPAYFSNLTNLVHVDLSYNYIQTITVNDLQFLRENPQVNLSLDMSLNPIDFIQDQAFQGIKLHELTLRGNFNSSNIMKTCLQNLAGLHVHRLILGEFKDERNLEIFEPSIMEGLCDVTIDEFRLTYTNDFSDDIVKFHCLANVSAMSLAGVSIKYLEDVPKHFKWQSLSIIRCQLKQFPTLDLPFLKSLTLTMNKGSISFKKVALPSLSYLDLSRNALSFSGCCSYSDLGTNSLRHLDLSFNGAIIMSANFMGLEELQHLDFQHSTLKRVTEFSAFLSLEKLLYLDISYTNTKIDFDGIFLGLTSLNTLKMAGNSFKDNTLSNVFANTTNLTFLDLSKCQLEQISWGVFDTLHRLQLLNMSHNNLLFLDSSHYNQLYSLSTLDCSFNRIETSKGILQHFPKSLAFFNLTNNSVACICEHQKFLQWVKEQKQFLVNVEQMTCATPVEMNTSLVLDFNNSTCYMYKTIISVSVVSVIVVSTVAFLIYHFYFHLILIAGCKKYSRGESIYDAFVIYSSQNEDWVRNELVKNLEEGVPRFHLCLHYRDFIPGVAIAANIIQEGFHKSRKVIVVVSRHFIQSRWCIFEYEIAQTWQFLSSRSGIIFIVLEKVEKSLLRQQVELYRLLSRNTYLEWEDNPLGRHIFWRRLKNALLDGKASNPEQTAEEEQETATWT
Method in brief: (§1)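 BALB/c male bone marrow macrophages were differentiated 7 days with L929 supernatant (≥99% CD11b+/F4/80+). Cells were plated at 2 × 10^5/well in triplicate, rested overnight, and given compounds at 5 μg/mL for 18 h. They were then stimulated with 100 ng/mL S. minnesota LPS, 10 ng/mL Pam3CSK4 (BLP) or 0.01 μM CpG for 24 h. Supernatant IL-12p40 and IL-6 were measured by ELISA (sensitivity 16 pg/mL).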

[2] = Cytotoxicity against mouse BMDC assessed as reduction in cell viability
Mus musculus [3] = assay: (§2) Antiinflammatory activity in DBA/1 mouse collagen-induced arthritis model assessed as effect on number of PMA/ionomycin-stimulated gammadelta+ T cells expressing IFNgamma at 50 ug/kg, sc administered 2 days prior to collagen challenge continued till day 21 post collagen challenge by flow cytometric analysis relative to control; assay type: functional, organism-based; settings: T-cell
Mus musculus [4] = assay: Antiinflammatory activity in DBA/1 mouse collagen-induced arthritis model assessed as reduction in total number of DLN cells at 50 ug/kg, sc administered 2 days prior to collagen challenge continued till day 21 post collagen challenge; assay type: functional, organism-based
Method in brief: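 Dosing was 1 μg/dose or PBS given subcutaneously on days −2, 0 and 21 of CIA. Total, CD4+, CD8+ and γδ T cell numbers in draining lymph nodes were counted by flow cytometry for each mouse. Naive mice not exposed to collagen served as a further control (naive n = 7; PBS and treated n = 13).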

[5] = biological target: T2, Toll-like receptor 9 (Mus musculus) (UniProt Q9EQU3); assay: Inhibition of TLR9-mediated NFkappaB p65 activation in CpG-stimulated BALB/c mouse BMDM at 5 ug/ml preincubated for 18 hrs followed by CpG challenge measured after 1 hr by TransAM ELISA
T2 sequence (whole entry): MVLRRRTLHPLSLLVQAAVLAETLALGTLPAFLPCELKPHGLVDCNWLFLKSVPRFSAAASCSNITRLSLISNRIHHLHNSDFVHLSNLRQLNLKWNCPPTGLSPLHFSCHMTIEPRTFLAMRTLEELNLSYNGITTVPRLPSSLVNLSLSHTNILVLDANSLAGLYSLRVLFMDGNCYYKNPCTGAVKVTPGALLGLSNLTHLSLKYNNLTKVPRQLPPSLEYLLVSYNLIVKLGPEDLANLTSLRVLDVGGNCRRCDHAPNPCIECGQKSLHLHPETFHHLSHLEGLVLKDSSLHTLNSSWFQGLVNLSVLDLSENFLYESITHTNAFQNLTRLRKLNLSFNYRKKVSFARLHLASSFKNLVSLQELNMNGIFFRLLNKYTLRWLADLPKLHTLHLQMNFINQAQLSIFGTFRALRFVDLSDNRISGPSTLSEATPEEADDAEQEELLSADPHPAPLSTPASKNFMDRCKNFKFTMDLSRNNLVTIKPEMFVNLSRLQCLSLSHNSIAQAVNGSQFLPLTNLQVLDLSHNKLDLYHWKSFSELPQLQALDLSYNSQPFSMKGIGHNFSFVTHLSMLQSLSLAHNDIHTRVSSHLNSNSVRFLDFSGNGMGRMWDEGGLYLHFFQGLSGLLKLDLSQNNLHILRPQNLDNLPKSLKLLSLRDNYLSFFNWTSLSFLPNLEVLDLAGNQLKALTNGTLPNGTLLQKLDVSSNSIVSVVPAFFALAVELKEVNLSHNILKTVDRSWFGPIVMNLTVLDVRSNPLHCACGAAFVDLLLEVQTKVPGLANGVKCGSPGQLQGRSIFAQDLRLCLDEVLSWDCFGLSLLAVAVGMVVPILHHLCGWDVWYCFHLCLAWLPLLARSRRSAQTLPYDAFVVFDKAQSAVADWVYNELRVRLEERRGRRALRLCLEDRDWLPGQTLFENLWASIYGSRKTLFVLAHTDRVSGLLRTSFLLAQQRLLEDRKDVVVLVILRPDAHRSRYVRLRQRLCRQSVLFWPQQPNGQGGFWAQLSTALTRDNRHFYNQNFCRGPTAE
Method in brief: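 Bone marrow macrophages (4 × 10^6/well) had their medium changed after 24 h, were pretreated with compounds at 5 μg/mL for 18 h, then stimulated for 1 h with 100 ng/mL LPS, 10 ng/mL BLP or 1 μM CpG. Activated NFκB p65 in nuclear extracts was measured by TransAM ELISA in duplicate.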

[6] = biological target: T2, Toll-like receptor 9 (Mus musculus); assay: Inhibition of TLR9 in BALB/c mouse BMDM assessed as downregulation of CpG-stimulated IL-6 level at 5 ug/ml preincubated for 18 hrs followed by CpG challenge measured after 24 hrs by ELISA relative to control; method in brief: as §1
Mus musculus [7] = assay: as §2, with “reduction in” for “effect on”, “total DLN” for “gammadelta+ T”; assay type: functional, organism-based
Method in brief: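 CIA mice given test agent (1 μg/dose) or PBS subcutaneously on days −2, 0 and 21. Draining lymph node cells (10^6/mL) in complete RPMI were stimulated ± 50 ng/mL PMA plus 500 ng/mL ionomycin, with 10 μg/mL brefeldin A for 5 h at 37 °C. Cells were surface-stained for CD4, CD8 and γδ, fixed and permeabilized, then stained for intracellular IFNγ and IL-17A. Gating used isotype controls. Cell numbers per individual mouse; naive n = 7, treated groups n = 13.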

SMILES: CN(C)CCS(=O)(=O)Cc1ccc(Br)cc1
- inhibition [1]: Active
- Activity [2]: Non-toxic
- Activity (Mus musculus [3]): inactive
- Activity (Mus musculus [4]): Active
- inhibition [5]: Active
- inhibition [6]: Active
- Activity (Mus musculus [7]): Active
